Screens (PubChem BioAssay)
Hits are enriched below; roughly 2.2% of the tested compounds scored in any of these assays.
NR2E3 ag-1: human photoreceptor-specific nuclear receptor agonism; Q9Y5X4; CHO-S Gal4-NCOR/VP16-NR2E3 two-hybrid, luciferase; inhibition of corepressor binding, % at 3.98 µM; hit rate 0.35% among 360,000; AID 602229;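 active means inhibition above the mean of all tested compounds plus 3 SD, cut at about 70% in these data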;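 further: 0% = DMSO with NR2E3 transfected cells and 100% = cells lacking NR2E3 construct; higher means lower luciferase signal from less NR2E3 corepressor binding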
Target sequence (Q9Y5X4 whole entry, looked up, the tested form may be a part): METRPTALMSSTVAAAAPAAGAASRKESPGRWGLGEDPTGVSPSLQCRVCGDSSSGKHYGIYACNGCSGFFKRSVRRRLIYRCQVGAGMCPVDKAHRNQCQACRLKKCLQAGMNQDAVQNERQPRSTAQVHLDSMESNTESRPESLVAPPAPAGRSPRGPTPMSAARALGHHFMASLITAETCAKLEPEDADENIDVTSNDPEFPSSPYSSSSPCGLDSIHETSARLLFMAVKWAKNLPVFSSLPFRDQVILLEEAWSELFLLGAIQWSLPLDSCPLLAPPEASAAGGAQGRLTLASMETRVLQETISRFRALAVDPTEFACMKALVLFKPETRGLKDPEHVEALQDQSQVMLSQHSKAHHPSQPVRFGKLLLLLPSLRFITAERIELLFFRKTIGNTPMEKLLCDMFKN
FGF22 binding: binders of recombinant human FGF22 by thermal shift. Q9HCT0. SYPRO orange fluorescence; percent of sucrose octasulfate shift, DMSO zero. activity (Tm shift, normalised), % at 9.99 µM. hit rate 1.5% among 340,000;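 active means mean Tm shift, scaled 0 neutral to 100 positive control, at about 1.3% or above, every replicate too, limit read from the data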
Target sequence (Q9HCT0 whole entry, looked up): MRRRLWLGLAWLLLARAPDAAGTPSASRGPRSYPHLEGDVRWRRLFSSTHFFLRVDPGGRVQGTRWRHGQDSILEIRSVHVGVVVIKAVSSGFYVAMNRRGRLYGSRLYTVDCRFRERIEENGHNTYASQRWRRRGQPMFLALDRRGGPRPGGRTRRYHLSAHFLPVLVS
NR2E3 ag-2: activates human photoreceptor nuclear receptor NR2E3. Q9Y5X4. GST-NR2E3/biotin-RetCOR TR-FRET, 1536-well. inhibition of corepressor binding, % at 4.78 µM. hit rate 0.12% among 320,000. AID 2300;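 active means percent inhibition above the cutoff of mean plus 3 SD of all tested compounds, set per screening campaign, cut at about 20% in these data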;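 further: 0% = DMSO wells and 100% = biotin wells as full block of FRET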
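Material: NR2E3–RetCOR corepressor complex | Quantity: 1.35 nM GST-tagged NR2E3 final | Schedule: 5 h at 4 °C | Replication: Singlicate compound wells | Reagent: RetCOR corepressor, biotinylated, 7 nM | Controls: Biotin wells as high control, 0.6% DMSO wells as low control | Signal: TR-FRET, Eu(K)-anti-GST donor, streptavidin-D2 acceptor, ex 340, em 617/671 nm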
Jurkat NFkB inh: inhibitors of the PMA/ionomycin-induced NF-kB reporter in Jurkat cells; inhibition, % at 4 µM; hit rate 0.53% among 330,000; PMA/ionomycin-induced NF-kB luciferase reporter, luminescence; in the data active means inhibition above about 50%
697 NFkB inh: inhibitors of the PMA/ionomycin-induced NF-kB reporter in 697 B cells; 697 B-cell NF-kB luciferase reporter, 16 h; AID 435022; inhibition, % at 4 µM; hit rate 0.33% among 330,000; in the data active means inhibition above about 35%
miR-122 sensor: miR-122 inhibition in Huh7 cells; Huh7 miR-122 Renilla luciferase sensor, 48 h; neutral wells = 0, positive control = 100; activation (reporter increase), % at 12.5 µM; hit rate 0.3% among 340,000;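 active means mean replicate activation score at least 90 and every replicate individually at or above 90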;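 further: higher luciferase means less miR-122 activity so hits act as miR-122 inhibitors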
* hit, by the source's call; nt = not tested or not shown; [ ] = another dose, or the depositor's remark.

SMILES	NR2E3 ag-1	FGF22 binding	NR2E3 ag-2	Jurkat NFkB inh	697 NFkB inh	miR-122 sensor
C/C=C/c1ccc(OCC(=O)Nc2ccc(C(N)=O)cc2)c(OC)c1	-12	44*	1	0	19	nt
CCOC(=O)Nc1ccc(S(=O)(=O)Nc2nc(C)cc(C)n2)cc1	-7	0	1	14	27	0
CS(=O)(=O)N1CCN(c2ccc(NC(=O)COc3ccccc3)cc2)CC1	-14	0	1	-15	-9	-6
COc1cccc(CNC(=O)C[C@H]2CC[C@@H](NC(=O)C3CCC3)[C@H](CO)O2)c1	nt	0	nt	nt	nt	nt
O=C(C[C@H]1C=C[C@H](NC(=O)C2CC2)[C@H](CO)O1)NCC1CC1	nt	0	nt	nt	nt	nt
CCOC(=O)c1ccc(NC(=O)c2cnccn2)cc1	-42	nt	nt	-27	-37	-6
COc1ccc(NC(=O)N2CCN(S(C)(=O)=O)CC2)cc1	-15	43*	-3	-8	10	nt
COc1ccc(OC)c(-n2c(Cn3c(-c4ccccn4)nc4ccccc43)n[nH]c2=S)c1	-10	44*	-5	4	-5	nt
O=C(/C=C/c1ccco1)NC(=S)Nc1cccc(-c2nc3ccccc3o2)c1	-59	nt	-2	39	-33	130*
C[C@@H]1CN([C@@H](C)CO)C(=O)c2cc(NC(=O)Cc3cn(C)c4ccccc34)ccc2O[C@@H]1CN(C)CC1CCCCC1	nt	-1	nt	nt	nt	2[16.7 µM]
Cc1ccc(OCC(=O)N(Cc2ccccc2)c2ccccn2)cc1	2	0	-2	0	4	10
COc1ccc(NS(=O)(=O)c2cc(C)ccc2OC)cc1OC	21	nt	-1	-4	14	95*
O=C(Nc1ccc(Cl)cc1)N[C@@H]1CC[C@@H](CCNS(=O)(=O)c2ccccc2F)O[C@@H]1CO	nt	0	nt	nt	nt	nt
CC1(C)CCC(C)(C)NC(=S)N1	-29	0	7	7	17	-9
CC(=O)c1ccc(NS(=O)(=O)c2c(C)cc(C)cc2C)cc1	-29	0	7	-21	-24	152*
CN1/C(=C\C=C2/SC(=S)N(CC(=O)O)C2=O)C(C)(C)c2ccccc21	3	0	0	6	-10	nt
Cc1ccc(Cn2c(NS(=O)(=O)c3ccccc3)nc3ccccc32)cc1	-9	nt	0	-6	-4	106*
CCn1ncc(Br)c1C(=O)Nc1ccccc1OC	0	44*	-1	9	10	nt
COc1ccc(NC(=O)CN(C)C(=O)c2cn(-c3ccccc3)nc2-c2cccs2)cc1	-5	0	2	-10	-8	0
O=C(CN1CCN(Cc2ccc(Cl)cc2)C1=O)NCc1cccs1	-1	44*	-2	5	-3	1
CC(Oc1ccccc1)C(=O)N=Nc1c(O)[nH]c2ccc([N+](=O)[O-])cc12 (configuration not stated)	-33	0	2	-9	13	232*
COCCCNC(=O)c1c(N)n(/N=C/c2cccnc2)c2nc3ccccc3nc12	-23	nt	4	25	4	-3
COc1ccccc1C(O)c1ncc(-c2cccc3ccccc23)[nH]1 (configuration not stated)	-20	43*	nt	nt	nt	-8
CN/N=C/c1ccc(C#N)cc1	-14	43*	1	-8	9	nt
COc1ccc(OC)c(CNC(=O)Cc2c(C(=O)O)[nH]c3ccccc23)c1	3	nt	0	3	-14	16
SMILES	NR2E3 ag-1	FGF22 binding	NR2E3 ag-2	Jurkat NFkB inh	697 NFkB inh	miR-122 sensor
CC(C(=O)Nc1ccccc1-c1ccccc1)N1CCN(Cc2ccccc2)CC1 (configuration not stated)	-9	43*	1	5	-12	1
C[C@H]1CN([C@@H](C)CO)C(=O)CCCn2cc(nn2)CO[C@@H]1CN(C)Cc1ccccc1C(F)(F)F	nt	0	nt	nt	nt	0[16.7 µM]
COc1ccc(-c2cc(C)no2)cc1S(=O)(=O)Nc1ccccc1	-31	0	3	31	-14	120*
Cc1cc(C)cc(S(=O)(=O)c2cnc3ccccc3n2)c1	-9	43*	4	-6	-8	nt
CCCCNC(=O)N(O)C1N(/N=C/c2ccccc2F)C(=S)SC1(C)C (configuration not stated)	-16	0	-2	8	-2	116*
COc1ccc(C(CNC(=O)c2cccc(S(=O)(=O)N3CCc4ccccc43)c2)N(C)C)cc1 (configuration not stated)	-26	43*	nt	5	9	10
O=C(c1ccccc1)N1C[C@@H]2[C@H](c3ccccc31)[C@@H](CO)N2C(=O)Nc1ccccc1Cl	nt	1	nt	nt	nt	7[16.7 µM]
NS(=O)(=O)c1ccc(CCNC(=O)c2cc(-c3ccc(Br)cc3)nc3ccccc23)cc1	-26	nt	1	-17	-5	nt
CC1(C)CC(=O)c2cnc3c(C#N)cnn3c2C1	0	44*	-2	20	18	-4
Oc1ccccc1-c1cc(-c2ccco2)[nH]n1	-111	nt	2	-26	-17	12
COc1ccccc1C(=O)NC(=O)CSc1ccc(C)c(C)c1	-11	43*	nt	-3	-9	nt
COC(=O)[C@@H]1[C@@H](CO)[C@@H]2Cn3c(cccc3=O)[C@@H]2N1CC1CCCCC1	nt	0	nt	nt	nt	-5[16.7 µM]
COc1cc2c(c3ccccc13)CCCC2=O	-14	43*	nt	nt	nt	nt
COc1ccc(CNC(=O)N(C)C[C@@H]2OCc3ccccc3-c3ccccc3C(=O)N([C@@H](C)CO)C[C@@H]2C)cc1	nt	0	nt	nt	nt	nt
COc1ccccc1-c1cccc(-c2nc(C(=O)N3CCCCC3)cc3c2[C@@H](CCO)N([S@](=O)C(C)(C)C)C3)c1	nt	0	nt	nt	nt	nt
Cc1ccc2nc(CSc3nnc4ccccn34)cc(=O)n2c1	-2	43*	0	10	6	nt
Cc1ccc(NC(=O)c2ccccc2O)cc1	-131	nt	2	-97	-213	2
Brc1ccc(-c2nnc3sc(CN4CCc5ccccc5C4)cn23)cc1	-25	0	nt	nt	nt	nt
COc1ccccc1-c1cnc2c(c1)C(=O)N([C@@H](C)CO)C[C@H](C)[C@H](CN(C)Cc1ccccc1)O2	nt	0	nt	nt	nt	4[16.7 µM]
O=C(C[C@@H]1C=C[C@H](NC(=O)Nc2ccc(C(F)(F)F)cc2)[C@H](CO)O1)NCCN1CCCC1	nt	0	nt	nt	nt	nt
O=C(O)c1ccccc1-c1ccccc1C(=O)Nc1ccc(-c2nc3cc(Cl)ccc3o2)cc1	14	nt	2	-54	-35	nt
C[C@@H]1CN([C@H](C)CO)C(=O)c2cc(C3=CCCCC3)cnc2O[C@@H]1CN(C)S(C)(=O)=O	nt	nt	nt	nt	nt	-4[16.7 µM]
COc1ccc(-c2noc(N3CCC(C(=O)Nc4ccc(OC)cc4OC)CC3)n2)cc1	-31	0	0	5	29	nt
